This excerpt belongs to a sample that is enriched for hits.
T cruzi HTS: blocks T. cruzi growth inside host cells; intracellular Trypanosoma cruzi in host cells, plate reader; activity score (inhibition), % at 5.01 µM; hit rate 4.9% among 22,000; in the data active = activity score above about 55%;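 also: parasites and compound incubated about four days before reading; 0% = median of neutral control wells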
INS-1E rescue: INS-1E beta cell protection from cytokine death; protection from cytokine-induced ATP loss, % at 10 µM; INS-1E cytokine-induced death, ATP luminescence, 48 h; normalised: neutral wells 0, positive control 100; AID 488910; hit rate 0.1% among 20,000;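 active = mean replicate protection from cytokine-induced ATP loss at least 50% and at least 75% of replicates each reaching 50%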
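Assay system: INS-1E rat cells / Quantity: 8000 cells per well / Medium: RPMI without phenol red, 5% FBS / Probe or stimulus: three-cytokine cocktail (IFN-γ, TNF-α, IL-1β) / Dosing: one compound concentration, pin transfer / Timing: 48 h co-treatment, 10 min post-lysis read / Technique: CellTiter-Glo luminescence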
A1 apoptosis 2: compounds inhibiting A1, read as caspase activation. MEF A1-2A-BIM cells, caspase-Glo luminescence, 3 h; percent of clofoctol response, DMSO zero. caspase activation, % (no concentration beside the values). 24,000 tested, under 10 active; in the data active = caspase activation above about 5.9%
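Material: mouse embryonic fibroblasts co-expressing A1 and BIM (A1-2A-BIM), primed for A1 dependence / Quantity: 2500 cells/well / Buffer or medium: RPMI-1640 growth medium with 10% FBS / Doses: 50 nL compound per well, pinned / Schedule: 3 h compound exposure at 37 °C / Signal: Caspase-Glo luminescence (DEVD substrate) / Measure: Caspase-3/7 activation, seen as rise in luminescence signal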
An asterisk follows results filed as active.

Screening C[C@@H]1CN([C@@H](C)CO)C(=O)c2cccc(NC(=O)Nc3ccc(C(F)(F)F)cc3)c2O[C@@H]1CN(C)Cc1ccc(C(F)(F)F)cc1 returned T cruzi HTS 81* and INS-1E rescue -88.
C[C@@H]1CN([C@@H](C)CO)C(=O)Cc2cc(NC(=O)Nc3ccc(C(F)(F)F)cc3)ccc2O[C@H]1CN(C)Cc1ccccc1 was read as A1 apoptosis 2 0.
Screening C[C@H]1CN([C@@H](C)CO)C(=O)c2cccc(NC(=O)c3ccncc3)c2O[C@H]1CN(C)C(=O)Nc1cccc2ccccc12 returned T cruzi HTS 75*, INS-1E rescue 1 and A1 apoptosis 2 0.
`O=C(N/N=C/c1ccc(OCc2ccccc2)cc1O)c1ccccc1O` gave A1 apoptosis 2 -2.
Screening C[C@H]1CCCCO[C@H](CN(C)Cc2ccc(C(F)(F)F)cc2)[C@@H](C)CN([C@@H](C)CO)C(=O)c2cc(NC(=O)Nc3ccc(C(F)(F)F)cc3)ccc2O1 returned A1 apoptosis 2 0.
COCCOC(=O)N1C(=O)[C@@]2(c3ccccc31)[C@H](C(=O)N1CCc3cc(OC)c(OC)cc3C1)[C@H]1C(=O)O[C@H](c3ccccc3)[C@H](c3ccccc3)N1[C@@H]2c1ccccc1OCCO was read as A1 apoptosis 2 0.
`COc1cc(Cl)c(/C=N/NC(=O)c2cccc(C(=O)NO)c2)c(Cl)c1OC` gave T cruzi HTS -15, INS-1E rescue -5 and A1 apoptosis 2 -1.
O=C(CCCCCCC(=O)N/N=C/c1cccnc1)NO was read as A1 apoptosis 2 0.
For Cc1cc(C(=O)Nc2cccc3c2O[C@H](CN(C)Cc2ccc(C(F)(F)F)cc2)[C@H](C)CN([C@@H](C)CO)C3=O)n(C)n1 the results were T cruzi HTS -4, INS-1E rescue -3 and A1 apoptosis 2 -2.
For C[C@H](CO)N1C[C@H](C)[C@H](CN(C)Cc2ccc(F)cc2)Oc2ncc(-c3cccc(C(F)(F)F)c3)cc2C1=O the results were T cruzi HTS 62*.
`C[C@H](CO)N1C[C@H](C)[C@H](CN(C)S(=O)(=O)c2ccc(C#N)cc2)Oc2ncc(C#Cc3ccc(C(F)(F)F)cc3)cc2C1=O` gave T cruzi HTS 87*, INS-1E rescue -11 and A1 apoptosis 2 1.
For O=C(NO)c1ccc(C(=O)N/N=C/c2cc(Cl)cc(Cl)c2O)cc1 the results were T cruzi HTS -8, INS-1E rescue 24 and A1 apoptosis 2 -1.
Screening C[C@H](CO)N1C[C@H](C)[C@@H](CN(C)Cc2ccc(C(F)(F)F)cc2)Oc2c(NS(=O)(=O)c3ccccc3)cccc2C1=O returned T cruzi HTS 66* and INS-1E rescue 2.
For COc1ccc(S(=O)(=O)Nc2ccc3c(c2)CC(=O)N([C@H](C)CO)C[C@H](C)[C@H](CN(C)Cc2ccc(Oc4ccccc4)cc2)O3)cc1 the results were T cruzi HTS 22 and INS-1E rescue -16.
`COC(=O)CCCCCCC(=O)N/N=C/c1ccc(-c2cccc(Cl)c2)o1` gave T cruzi HTS 27, INS-1E rescue 5 and A1 apoptosis 2 -3.
Screening COc1ccc(S(=O)(=O)Nc2ccc3c(c2)C(=O)N([C@H](C)CO)C[C@H](C)[C@@H](CN(C)Cc2ccc(C(F)(F)F)cc2)O3)cc1 returned T cruzi HTS 64*, INS-1E rescue -12 and A1 apoptosis 2 -1.
For C[C@@H]1CN([C@@H](C)CO)C(=O)c2cccc(NC(=O)C3CC3)c2O[C@H]1CN(C)Cc1ccc(Oc2ccccc2)cc1 the results were T cruzi HTS 63*, INS-1E rescue -68 and A1 apoptosis 2 -1.
C[C@@H]1CCCCO[C@H](CN(C)Cc2ccc3c(c2)OCO3)[C@@H](C)CN([C@H](C)CO)C(=O)c2cc(NC(=O)Nc3ccc(C(F)(F)F)cc3)ccc2O1 was read as T cruzi HTS 78*, INS-1E rescue -42 and A1 apoptosis 2 0.
C[C@@H]1CN([C@@H](C)CO)C(=O)c2cccc(NC(=O)c3ccncc3)c2O[C@H]1CN(C)C(=O)NC1CCCCC1 was read as T cruzi HTS -26, INS-1E rescue 17 and A1 apoptosis 2 0.
`Cc1noc(C)c1S(=O)(=O)Nc1ccc2c(c1)C(=O)N([C@H](C)CO)C[C@H](C)[C@@H](CN(C)C(=O)Nc1ccc(C(F)(F)F)cc1)O2` gave T cruzi HTS 7 and INS-1E rescue 4.
COc1ccc([Si](C)(C)[C@@H]2[C@@H](CC(=O)N3CCC[C@H]3CO)O[C@]3(C(=O)N(Cc4ccc(I)cc4)c4ccccc43)[C@H]2C)cc1 was read as A1 apoptosis 2 0.
For COCCOC(=O)N1C(=O)[C@@]2(c3cc(C#CC4=CCCCC4)ccc31)[C@H](C(N)=O)[C@H]1C(=O)O[C@H](c3ccccc3)[C@H](c3ccccc3)N1[C@@H]2c1ccccc1OCCO the results were A1 apoptosis 2 0.
For C[C@@H]1CN([C@H](C)CO)C(=O)c2cccc(NC(=O)c3ccc(-c4nccs4)cc3)c2O[C@H]1CN(C)Cc1ccc(C(=O)Nc2ccccc2N)cc1 the results were T cruzi HTS 44, INS-1E rescue 3 and A1 apoptosis 2 0.
C[C@@H]1CN([C@@H](C)CO)C(=O)c2cc(NC(=O)Nc3ccc(C(F)(F)F)cc3)ccc2O[C@@H]1CN(C)Cc1ccc(Cl)c(Cl)c1 was read as T cruzi HTS 75*, INS-1E rescue -46 and A1 apoptosis 2 0.
For C[C@H]1CN([C@@H](C)CO)C(=O)c2cc(NS(=O)(=O)c3cccs3)ccc2O[C@@H]1CN(C)Cc1ccc(Cl)c(Cl)c1 the results were T cruzi HTS 57* and INS-1E rescue -9.
Screening O=C(N/N=C/c1cc(Br)c(O)c(Br)c1)c1ccccn1 returned T cruzi HTS -13 and INS-1E rescue 7.
For Cc1ccc(/C=N/NC(=O)CCCCCC(=O)O)o1 the results were T cruzi HTS -15, INS-1E rescue -3 and A1 apoptosis 2 0.
C[C@H]1CN([C@@H](C)CO)C(=O)Cc2cc(NC(=O)C3CCCCC3)ccc2O[C@@H]1CN(C)Cc1ccc2c(c1)OCO2 was read as T cruzi HTS 66* and INS-1E rescue -11.
For C[C@H](CO)N1C[C@H](C)[C@@H](CN(C)Cc2ccc(C(F)(F)F)cc2)Oc2c(NC(=O)c3nc4ccccc4s3)cccc2C1=O the results were T cruzi HTS 62* and INS-1E rescue -48.
`COC(=O)CCCCCCC(=O)N/N=C/C1=CC[C@H]2C[C@@H]1C2(C)C` gave T cruzi HTS -8, INS-1E rescue 7 and A1 apoptosis 2 0.
`C[C@@H]1CN([C@H](C)CO)C(=O)c2cccc(NS(=O)(=O)c3ccccc3)c2O[C@@H]1CN(C)Cc1ccc(-c2ccccc2)cc1` gave T cruzi HTS 14 and INS-1E rescue -11.
`O=C(O)CCCCCC(=O)N/N=C/c1cccnc1Br` gave T cruzi HTS -10, INS-1E rescue 3 and A1 apoptosis 2 1.
Screening CC1(C)C[C@H]2C[C@H]3C(Br)=CC2(CO1)C(=O)[C@]31CO1 returned A1 apoptosis 2 2.
C[C@@H]1CCCCO[C@@H](CN(C)CC2CCCCC2)[C@@H](C)CN([C@H](C)CO)C(=O)c2cc(NC(=O)Nc3ccc4c(c3)OCO4)ccc2O1 was read as T cruzi HTS 58*, INS-1E rescue -25 and A1 apoptosis 2 -3.

Screens from PubChem.
